Source: ChEMBL document CHEMBL2086271, “Bicyclic Cyclohexenones as Inhibitors of NF-κB Signaling” (ACS Med Chem Lett, 2012)
Blank lines part the entries; values can stand above or below the compound they belong to. Active and inactive are the calls of the source. No cut-off for these calls is given here.

Legend:
[1] = Solubility of the compound in DMEM media; type: physicochemical
A549 [2] = assay: Inhibition of TNFalpha-induced NFkappaB in human A549 cells assessed as residual enzyme activity at 100 uM incubated for 30 mins prior to TNFalpha-induction measured after 7 hrs by luciferase reporter gene assay relative to control; type: cell-based
In short: (§1)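 A549 human lung cells stably carry a luciferase reporter driven by six tandem consensus NF-κB sites. Signaling was induced with TNF-α, and compound was added at 100, 50 or 10 μM. Luciferase activity is expressed relative to the induced, DMSO-treated control, set at 100%. Mean ± SD reported.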

A549 [3] = assay: Inhibition of TNFalpha-induced NFkappaB in human A549 cells assessed as residual enzyme activity at 50 uM incubated for 30 mins prior to TNFalpha-induction measured after 7 hrs by luciferase reporter gene assay relative to control; type: cell-based; in short: as §1
A549 [4] = assay: Inhibition of TNFalpha-induced NFkappaB in human A549 cells assessed as residual enzyme activity at 10 uM incubated for 30 mins prior to TNFalpha-induction measured after 7 hrs by luciferase reporter gene assay relative to control; type: cell-based; in short: as §1
A549 [5] = assay: Cytotoxicity against human TNFalpha-induced A549 cells assessed as decrease in cell viability at 50 uM incubated for 30 mins prior to TNFalpha-induction measured after 7 hrs by alamar blue staining relative to control; type: cell-based; settings: a549, 7 h
CCRF-CEM [6] = assay: Cytotoxicity against human CCRF-CEM cells after 48 hrs by alamar blue assay; type: functional, cell-based
In short: (§2)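 Viability read by Alamar Blue staining after 48 h exposure to a range of concentrations. Vero (African green monkey kidney epithelial), RWPE-1, DU-145 and CCRF-CEM human cells were used. IC50 is reported as mean ± SD.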

DU-145 [7] = assay: Cytotoxicity against human DU145 cells after 48 hrs by alamar blue assay; type: functional, cell-based; in short: as §2
DU-145 [8] = assay: Ratio of cryptocaryone IC50 to compound IC50 for human DU145 cells; type: functional
Vero = assay: Cytotoxicity against african green monkey Vero cells after 48 hrs by alamar blue assay; type: cell-based; settings: Chlorocebus sabaeus; in short: as §2
[9] = Cytotoxicity against human RWPE1 cells after 48 hrs by alamar blue assay; type: cell-based; settings: RWPE-1, 48 h; in short: as §2
[10] = Selectivity index, ratio of IC50 for human RWPE1 cells to IC50 for human DU145 cells; type: functional
DU-145 [11] = assay: Inhibition of IkappaB in human DU145 cells assessed as inhibition of TNFalpha-induced NFkappaB p65 nuclear translocation at 100 uM incubated for 14 hrs prior to TNFalpha-induction measured after 2 hrs by Western blot analysis; type: cell-based
CCRF-CEM [12] = assay: Inhibition of IkappaB in human CCRF-CEM cells assessed as inhibition of PMA-induced NFkappaB p65 nuclear translocation at 100 uM incubated for 12 hrs prior to TNFalpha-induction measured after 4 hrs by Western blot analysis; type: cell-based
DU-145 [13] = assay: Partial inhibition of IkappaB in human DU145 cells assessed as inhibition of TNFalpha-induced NFkappaB p65 nuclear translocation at 25 uM incubated for 14 hrs prior to TNFalpha-induction measured after 2 hrs by Western blot analysis; type: cell-based
CCRF-CEM [14] = assay: Partial inhibition of IkappaB in human CCRF-CEM cells assessed as inhibition of PMA-induced NFkappaB p65 nuclear translocation at 25 uM incubated for 12 hrs prior to TNFalpha-induction measured after 4 hrs by Western blot analysis; type: cell-based
DU-145 [15] = assay: Inhibition of NFkappaB in human DU145 cells assessed as inhibition of TNFalpha-induced IL8 mRNA production at 33 uM by RT-PCR analysis; type: cell-based
In short: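 DU-145 cells were dosed with compound (100 or 33 μM) or DMSO vehicle, then induced with TNF-α. IL-8 mRNA was analysed by semiquantitative RT-PCR, with GAPDH as reference. Noninduced and induced cells served as controls.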

DU-145 [16] = assay: Inhibition of NFkappaB in human DU145 cells assessed as inhibition of TNFalpha-induced IL8 protein production at 33 uM by ELISA; type: cell-based
In short: (§3)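 DU-145 cells were dosed with compound (100 or 33 μM) or DMSO vehicle, then NF-κB was induced with TNF-α. Secreted IL-8 in the culture medium was quantified by ELISA, with noninduced and induced controls. Mean ± SEM reported.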

DU-145 [17] = assay: Inhibition of NFkappaB in human DU145 cells assessed as TNFalpha-induced IL8 protein level at 100 uM by ELISA; type: cell-based; in short: as §3

- solubility [1]: Insoluble
Structure (SMILES): CO[C@@]12C=C(Br)C(=O)C[C@@H]1/C(=C(/OC(C)=O)c1ccccc1)CC2 (racemic)

Structure (SMILES): CC(=O)O/C(=C1\CO[C@]2(C)C=CC(=O)C[C@H]12)c1ccccc1 (racemic)
- Activity (A549 [2]): 33.9%
- Activity (A549 [3]): 61.6%
- Activity (A549 [4]): 90.9%
- Activity (A549 [5]): 10%
- IC50 (CCRF-CEM [6]; Homo sapiens, CCRF-CEM, 48 h): 26.4 µM
- IC50 (DU-145 [7]; Homo sapiens, DU-145, 48 h): 33.7 µM
- Ratio IC50 (DU-145 [8]): 15
- IC50 (Vero): > 500 µM
- IC50 [9]: 14.8 µM
- Ratio IC50 [10]: 0.44
- inhibition (DU-145 [11]): Active
- inhibition (CCRF-CEM [12]): Active
- inhibition (DU-145 [13]): Active
- inhibition (CCRF-CEM [14]): Active
- inhibition (DU-145 [15]): Active
- Activity (DU-145 [16]): 3480 pg/mL

Structure (SMILES): O=C1C[C@@H]2/C(=C(O)\C=C\c3ccccc3)C(=O)C=C[C@@H]2O1 [CRYPTOCARYONE]
- IC50 (DU-145 [7]; Homo sapiens, DU-145, 48 h): 2.3 µM

Structure (SMILES): CC(=O)O/C(C)=C1\CO[C@]2(C)C=C(Br)C(=O)C[C@H]12 (racemic)
- inhibition (A549 [2]): inactive
- inhibition (A549 [3]): inactive
- inhibition (A549 [4]): inactive

Structure (SMILES): CC(=O)O/C(C)=C1\CO[C@]2(C)C=CC(=O)C[C@]12C (racemic)
- inhibition (A549 [2]): inactive
- inhibition (A549 [3]): inactive
- inhibition (A549 [4]): inactive

Structure (SMILES): CC(=O)O/C(C)=C1\CO[C@]2(c3ccccc3)C=CC(=O)C[C@H]12 (racemic; form 1) [listing 1 of 2 here]
- Activity (A549 [2]): 17.3%
- Activity (A549 [3]): 36.2%
- Activity (A549 [4]): 93.7%
- inhibition (DU-145 [11]): Active
- inhibition (CCRF-CEM [12]): Active
- inhibition (DU-145 [13]): Active
- inhibition (CCRF-CEM [14]): Active
- inhibition (DU-145 [15]): Active
- Activity (DU-145 [16]): 2970 pg/mL

Structure (SMILES): CC(=O)O/C(C)=C1\CO[C@]2(C)C=C(Br)[C@H](O)C[C@H]12 (racemic)
- inhibition (A549 [2]): inactive
- inhibition (A549 [3]): inactive
- inhibition (A549 [4]): inactive

Structure (SMILES): CC(=O)O/C(C)=C1\CO[C@]2(c3ccccc3)C=CC(=O)C[C@H]12 (racemic; form 2) [listing 1 of 2 here]
- IC50 (CCRF-CEM [6]; Homo sapiens, CCRF-CEM, 48 h): 19 µM
- IC50 (DU-145 [7]; du-145): 46 µM

Structure (SMILES): CC(=O)[C@H]1CO[C@]2(C)C=C(c3ccccc3)[C@H](O)C[C@H]12 (racemic)
- inhibition (A549 [2]): inactive
- inhibition (A549 [3]): inactive
- inhibition (A549 [4]): inactive

Structure (SMILES): CC(=O)O/C(C)=C1\CO[C@]2(c3ccccc3)C=CC(=O)C[C@H]12 (racemic; form 2) [listing 2 of 2 here]
- Activity (A549 [3]): 18%

Structure (SMILES): CC(=O)O/C(=C1\CO[C@]2(C)CCC(=O)C[C@H]12)c1ccccc1 (racemic)
- Activity (A549 [2]): 76.1%
- Activity (A549 [3]): 94.4%
- Activity (A549 [4]): 109%
- IC50 (CCRF-CEM [6]; Homo sapiens, CCRF-CEM, 48 h): > 500 µM
- IC50 (DU-145 [7]; Homo sapiens, DU-145, 48 h): > 500 µM
- IC50 (Vero): > 500 µM
- IC50 [9]: > 500 µM
- Activity (DU-145 [17]): 4900 pg/mL

Structure (SMILES): CC(=O)O/C(C)=C1\CO[C@]2(c3ccccc3)C=CC(=O)C[C@H]12 (racemic; form 1) [listing 2 of 2 here]
- Activity (A549 [5]): 5%
- IC50 (CCRF-CEM [6]; ccrf-cem): 26.4 µM
- IC50 (DU-145 [7]; Homo sapiens, DU-145, 48 h): 35.9 µM
- Ratio IC50 (DU-145 [8]): 15
- IC50 (Vero): > 500 µM
- IC50 [9]: 98.8 µM
- Ratio IC50 [10]: 2.75

Structure (SMILES): CC(=O)O/C(C)=C1\CO[C@]2(C)C=C(C)C(=O)C[C@H]12 (racemic)
- inhibition (A549 [2]): inactive
- inhibition (A549 [3]): inactive
- inhibition (A549 [4]): inactive
